{"source": "paper PMC6018888", "about": "(Drug Design, Development and Therapy, 2018)", "assay_type_in_all_cases": "in vivo, human", "key": {"[1]": {"tested_on": "urinary excretion of uric acid", "test": "Pharmacodynamics: urinary uric acid excretion", "details": "for percent change from baseline in AeUR over 0–6 hours: non-Asian subjects, 10 mg", "procedure,_shortened": "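Total-catch urine was collected at 6- or 12-h intervals from predose to 72 h after dosing on days 1 (fasted ≥10 h, no food 4 h postdose) and 12, and to 24 h on day 6 (fed). Urine uric acid, urine creatinine and serum creatinine were measured. CLUR0–24 = urinary uric acid amount ÷ urate AUC0–24. FEUA0–24 = CLUR0–24 ÷ creatinine clearance × 100.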"}, "[2]": {"test": "Verinurad plasma pharmacokinetics, Phase I single and multiple dose study", "details": "for GMR AUC0–24 (day 6/day 1) / GMR AUC0–∞ (day 6/day 1) / GMR Cmax (day 6/day 1): fed (day 6) vs fasted (day 1); for Tmax: median (range); for AUC(0-t): AUC0–24, Japanese subjects; for half-life: t1/2, Japanese subjects", "procedure,_shortened": "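Oral modified-release tablets were given once as a single dose on day 1 (fasted overnight ≥10 h) and day 6 (after a moderate-fat breakfast), then daily fed through day 12. Serial plasma was sampled to 72 h on days 1 and 12, to 24 h on day 6, and predose on days 8–11. Samples were stored at −70°C. Cmax and AUC0–24 came from noncompartmental analysis, with comparisons as geometric mean ratios.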"}, "serum urate (sUA)": {"tested_on": "serum urate (sUA)", "test": "Pharmacodynamics: serum urate", "details": "for mean reduction of serum urate after 24 hours: multiple verinurad 10 mg doses", "procedure,_shortened": "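Healthy males (screening sUA >4.5 mg/dL) took oral modified-release 2.5 mg tablets or placebo (6:2 per panel) once daily for 7 days (days 6–12), after a moderate-fat breakfast. Japanese panels received 2.5–15 mg and non-Asian subjects 10 mg. Serum sampled predose days 1, 6 and 8–12, then to 72 h (day 12). Maximum percent change from baseline and its timing were read directly from concentration–time data.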"}, "[3]": {"details": "Non-Asian subjects, 10 mg single dose, fed, mean (95% CI)"}, "[4]": {"details": "Japanese subjects, 2.5 mg single dose"}, "[5]": {"details": "Japanese subjects, 5 mg single dose"}, "[6]": {"details": "Japanese subjects, 10 mg single dose"}, "[7]": {"details": "Japanese subjects, 15 mg single dose"}, "[8]": {"details": "Japanese subjects, across the dose groups 2.5–15 mg, fed vs fasted"}, "[9]": {"details": "male, human, plasma, oral, 5 mg, 5 mg once daily multiple doses, fed, day 12, geometric mean (95% CI)"}, "[10]": {"details": "male, human, plasma, oral, 10 mg, 10 mg once daily multiple doses, fed, day 12, geometric mean (95% CI)"}, "[11]": {"details": "male, human, plasma, oral, 15 mg, 15 mg once daily multiple doses, fed, day 12, geometric mean (95% CI)"}, "[12]": {"details": "multiple verinurad 10 mg doses, fed"}, "[13]": {"details": "Japanese subjects, 2.5 mg multiple once-daily doses, fed"}, "[14]": {"details": "Japanese subjects, 5 mg multiple once-daily doses, fed"}, "[15]": {"details": "Japanese subjects, 10 mg multiple once-daily doses, fed"}, "[16]": {"details": "Japanese subjects, 15 mg multiple once-daily doses, fed"}, "[17]": {"details": "non-Asian subjects, 10 mg multiple once-daily dosing, fed"}}}
{"smiles": "CC(C)(Sc1ccncc1-c1ccc(C#N)c2ccccc12)C(=O)O", "note": "[verinurad]", "values": [{"measurement": "CLUR0–24", "setting": "[1]; [3]", "value": "18.6 (8.95–28.2) mL/min"}, {"measurement": "FEUA0–24", "setting": "[1]; [3]", "value": "11.7 (6.44–17.0) %"}, {"measurement": "percent change from baseline in AeUR over 0–6 hours", "setting": "[1]; day 1", "value": 70, "unit": "%"}, {"measurement": "percent change from baseline in AeUR over 0–6 hours", "setting": "[1]; day 6", "value": 141, "unit": "%"}, {"measurement": "percent change from baseline in AeUR over 0–6 hours", "setting": "[1]; day 12", "value": -41, "unit": "%"}, {"measurement": "AUC0–24 GMR, % (95% CI), Japanese/non-Asian", "setting": "[2]; 10 mg multiple dose, fed", "value": "123 (93.0–162) %"}, {"measurement": "AUC0–24 GMR, % (95% CI), Japanese/non-Asian, bodyweight normalized to 70 kg", "setting": "[2]; 10 mg multiple dose, fed", "value": "96.9 (77.4–121) %"}, {"measurement": "Cmax GMR, % (95% CI), Japanese/non-Asian", "setting": "[2]; 10 mg multiple dose, fed", "value": "138 (112–171) %"}, {"measurement": "Cmax GMR, % (95% CI), Japanese/non-Asian, bodyweight normalized to 70 kg", "setting": "[2]; 10 mg multiple dose, fed", "value": "109 (94.4–126) %"}, {"measurement": "AUC0–24 GMR, % (95% CI), Japanese/non-Asian", "setting": "[2]; 10 mg single dose, fasted", "value": "134 (111–161) %"}, {"measurement": "AUC0–24 GMR, % (95% CI), Japanese/non-Asian, bodyweight normalized to 70 kg", "setting": "[2]; 10 mg single dose, fasted", "value": "106 (84.5–132) %"}, {"measurement": "Cmax GMR, % (95% CI), Japanese/non-Asian", "setting": "[2]; 10 mg single dose, fasted", "value": "199 (167–237) %"}, {"measurement": "Cmax GMR, % (95% CI), Japanese/non-Asian, bodyweight normalized to 70 kg", "setting": "[2]; 10 mg single dose, fasted", "value": "157 (132–187) %"}, {"measurement": "AUC0–24 GMR, % (95% CI), Japanese/non-Asian", "setting": "[2]; 10 mg single dose, fed", "value": "176 (137–227) %"}, {"measurement": "AUC0–24 GMR, % (95% CI), Japanese/non-Asian, bodyweight normalized to 70 kg", "setting": "[2]; 10 mg single dose, fed", "value": "139 (114–170) %"}, {"measurement": "Cmax GMR, % (95% CI), Japanese/non-Asian", "setting": "[2]; 10 mg single dose, fed", "value": "142 (107–189) %"}, {"measurement": "Cmax GMR, % (95% CI), Japanese/non-Asian, bodyweight normalized to 70 kg", "setting": "[2]; 10 mg single dose, fed", "value": "112 (88.5–143) %"}, {"measurement": "GMR AUC0–24 (day 6/day 1)", "setting": "[2]; [4]", "value": "146 (101–211) %"}, {"measurement": "GMR AUC0–∞ (day 6/day 1)", "setting": "[2]; [4]", "value": "131 (82.9–208) %"}, {"measurement": "GMR Cmax (day 6/day 1)", "setting": "[2]; [4]", "value": "116 (105–128) %"}, {"measurement": "Rac, accumulation ratio (day 12/day 6), AUC0–24", "setting": "[2]; Japanese subjects, 2.5 mg, fed", "value": "1.06 (0.672–1.68)"}, {"measurement": "Tmax", "setting": "[2]; Japanese subjects, 5 mg once daily multiple doses, fed, day 12", "value": "4.00 (2.00–10.0) h"}, {"measurement": "GMR AUC0–24 (day 6/day 1)", "setting": "[2]; [5]", "value": "185 (121–283) %"}, {"measurement": "GMR AUC0–∞ (day 6/day 1)", "setting": "[2]; [5]", "value": "173 (108–278) %"}, {"measurement": "GMR Cmax (day 6/day 1)", "setting": "[2]; [5]", "value": "126 (89.1–179) %"}, {"measurement": "Rac, accumulation ratio (day 12/day 6), Cmax", "setting": "[2]; Japanese subjects, 5 mg, fed", "value": "1.24 (1.01–1.53)"}, {"measurement": "AUC0–24", "setting": "[2]; Japanese subjects, 10 mg single dose, fasted, day 1, geometric mean (95% CI)", "value": "93.4 (74.2–118) ng·h/mL"}, {"measurement": "GMR AUC0–24 (day 6/day 1)", "setting": "[2]; [6]", "value": "209 (172–253) %"}, {"measurement": "GMR AUC0–∞ (day 6/day 1)", "setting": "[2]; [6]", "value": "197 (181–215) %"}, {"measurement": "GMR Cmax (day 6/day 1)", "setting": "[2]; [6]", "value": "99.7 (85.1–117) %"}, {"measurement": "Rac, accumulation ratio (day 12/day 6), AUC0–24", "setting": "[2]; Japanese subjects, 10 mg, fed", "value": "0.886 (0.679–1.16)"}, {"measurement": "Rac, accumulation ratio (day 12/day 6), Cmax", "setting": "[2]; Japanese subjects, 10 mg, fed", "value": "1.14 (0.774–1.64)"}, {"measurement": "AUC0–24", "setting": "[2]; Japanese subjects, 15 mg single dose, fed, day 6, geometric mean (95% CI)", "value": "239 (137–416) ng·h/mL"}, {"measurement": "GMR AUC0–24 (day 6/day 1)", "setting": "[2]; [7]", "value": "107 (89.1–128) %"}, {"measurement": "GMR AUC0–∞ (day 6/day 1)", "setting": "[2]; [7]", "value": "100 (83.1–120) %"}, {"measurement": "GMR Cmax (day 6/day 1)", "setting": "[2]; [7]", "value": "112 (90.6–139) %"}, {"measurement": "Rac, accumulation ratio (day 12/day 6), AUC0–24", "setting": "[2]; Japanese subjects, 15 mg, fed", "value": "1.20 (0.979–1.46)"}, {"measurement": "Rac, accumulation ratio (day 12/day 6), Cmax", "setting": "[2]; Japanese subjects, 15 mg, fed", "value": "1.09 (0.823–1.44)"}, {"measurement": "effect of moderate-fat meal on plasma AUC0–∞ (increase)", "setting": "[2]; [8]", "value": "0%–97%"}, {"measurement": "effect of moderate-fat meal on plasma Cmax (increase)", "setting": "[2]; [8]", "value": "0%–26%"}, {"measurement": "AUC0–24", "setting": "[2]; Japanese, 10 mg single dose, fasted, geometric least square mean", "value": 93.4, "unit": "ng·h/mL"}, {"measurement": "Cmax", "setting": "[2]; Non-Asian, 10 mg single dose, fed, geometric least square mean", "value": 15.4, "unit": "ng/mL"}, {"measurement": "AUC(0-t)", "setting": "[2]; [9]", "value": 80.9, "unit": "ng·h/mL"}, {"measurement": "Cmax", "setting": "[2]; male, human, plasma, oral, 5 mg, Cmax, Japanese subjects, 5 mg once daily multiple doses, fed, day 12, geometric mean (95% CI)", "value": 11.5, "unit": "ng/mL"}, {"measurement": "half-life", "setting": "[2]; [9]", "value": 7.85, "unit": "h"}, {"measurement": "AUC(0-t)", "setting": "[2]; [10]", "value": 173, "unit": "ng·h/mL"}, {"measurement": "Cmax", "setting": "[2]; male, human, plasma, oral, 10 mg, Cmax, Japanese subjects, 10 mg once daily multiple doses, fed, day 12, geometric mean (95% CI)", "value": 24.9, "unit": "ng/mL"}, {"measurement": "Tmax", "setting": "[2]; male, human, plasma, oral, 10 mg, Tmax, Japanese subjects, 10 mg once daily multiple doses, fed, day 12", "value": 4.5, "unit": "h"}, {"measurement": "half-life", "setting": "[2]; [10]", "value": 6.93, "unit": "h"}, {"measurement": "AUC(0-t)", "setting": "[2]; [11]", "value": 286, "unit": "ng·h/mL"}, {"measurement": "Cmax", "setting": "[2]; male, human, plasma, oral, 15 mg, Cmax, Japanese subjects, 15 mg once daily multiple doses, fed, day 12, geometric mean (95% CI)", "value": 41.5, "unit": "ng/mL"}, {"measurement": "half-life", "setting": "[2]; [11]", "value": 9.79, "unit": "h"}, {"measurement": "AUC higher in Japanese vs non-Asian subjects", "setting": "[2]; [12]", "value": 23, "unit": "%"}, {"measurement": "Cmax higher in Japanese vs non-Asian subjects", "setting": "[2]; [12]", "value": 38, "unit": "%"}, {"measurement": "time of maximum reduction in sUA", "setting": "serum urate (sUA); Japanese and non-Asian subjects, multiple once-daily doses, fed", "value": "≤ 12", "unit": "hours postdose"}, {"measurement": "sUA least square mean maximum percent change from baseline at 12 hours", "setting": "serum urate (sUA); [13]", "value": "−31", "unit": "%"}, {"measurement": "sUA percent change from baseline at 24 hours", "setting": "serum urate (sUA); [13]", "value": "−16", "unit": "%"}, {"measurement": "sUA least square mean maximum percent change from baseline at 12 hours", "setting": "serum urate (sUA); [14]", "value": "−50", "unit": "%"}, {"measurement": "sUA percent change from baseline at 24 hours", "setting": "serum urate (sUA); [14]", "value": "−31", "unit": "%"}, {"measurement": "sUA least square mean maximum percent change from baseline at 12 hours", "setting": "serum urate (sUA); [15]", "value": "−62", "unit": "%"}, {"measurement": "sUA percent change from baseline at 24 hours", "setting": "serum urate (sUA); [15]", "value": "−46", "unit": "%"}, {"measurement": "sUA concentration at maximum reduction", "setting": "serum urate (sUA); [16]", "value": "< 2", "unit": "mg/dL"}, {"measurement": "sUA least square mean maximum percent change from baseline at 12 hours", "setting": "serum urate (sUA); [16]", "value": "−74", "unit": "%"}, {"measurement": "sUA percent change from baseline at 24 hours", "setting": "serum urate (sUA); [16]", "value": "−55", "unit": "%"}, {"measurement": "mean reduction of serum urate after 24 hours", "setting": "serum urate (sUA); Japanese subjects", "value": 46, "unit": "%"}, {"measurement": "sUA maximum percent change from baseline", "setting": "serum urate (sUA); [17]", "value": "−58", "unit": "%"}, {"measurement": "sUA percent change from baseline at 24 hours postdose", "setting": "serum urate (sUA); [17]", "value": "−44", "unit": "%"}, {"measurement": "mean reduction of serum urate after 24 hours", "setting": "serum urate (sUA); non-Asian subjects", "value": 44, "unit": "%"}]}
